Experiments:
Mus musculus [1] = assay: In vivo induction of hypothermia in mice following 150 mg/Kg i.p.; type: functional
Mus musculus [2] = assay: Inhibition of t-BHP (tert-butyl-hydro-peroxide) induced toxicity in mice following 150 mg/Kg i.p.; type: functional
Outline: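 Male NMRI mice (30–35 g) pretreated ip with 150 mg/kg in 0.2 mL saline/Tween, 30 min before icv injection of 70% t-BHP (22 mg/kg/μl). Lethality checked at 1, 2, 5, 24 h; value is percentage survival at 2 h versus t-BHP-only group; n = 10 per group.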

| Compound | Hypothermic effect (Mus musculus [1]) | Neuroprotection (Mus musculus [2]) [%] |
| --- | --- | --- |
| CC(C)(C)/[N+]([O-])=C/c1ccccc1 | 0.9 °C | 57 |
| Cn1c(/C=[N+](\[O-])C(C)(C)C)cnc1-c1ccccc1 | 0.69 °C | 0 |
| CC(C)(C)/[N+]([O-])=C/c1c[nH]c(-c2ccoc2)n1 | 0.78 °C | 30 |
| CC(C)(C)/[N+]([O-])=C/c1nc(-c2ccccc2)c[nH]1 | 1.42 degrees C | 0 |
| CC(C)(C)/[N+]([O-])=C/c1c[nH]c(-c2ccsc2)n1 | 0.48 °C | 40 |
| CC(C)(C)/[N+]([O-])=C/c1c[nH]c(-c2c[nH]cn2)n1 | 0.13 °C | 0 |
| CC(C)(C)/[N+]([O-])=C/c1c[nH]c(-c2ccco2)n1 | 0.72 °C | 15 |
| Cn1cc(/C=[N+](\[O-])C(C)(C)C)nc1-c1ccccc1 | 0.3 °C | 50 |
| CC(C)(C)/[N+]([O-])=C/c1c[nH]c(-c2ccc(F)cc2)n1 | 2.01 °C | 67 |
| CC(C)(C)/[N+]([O-])=C/c1c[nH]c(-c2cccc3ccccc23)n1 | 0.52 °C | 75 |
| CC(C)(C)/[N+]([O-])=C/c1c[nH]c(-c2ccc3ccccc3c2)n1 | 1.62 °C | 94 |
| CC(C)(C)/[N+]([O-])=C/c1c[nH]c(-c2ccc(C(F)(F)F)cc2)n1 | 2.16 °C | 80 |
| CC(C)(C)/[N+]([O-])=C/c1c[nH]c(-c2ccccc2)n1 | 0.33 °C | 78 |
| CC(C)(C)/[N+]([O-])=C/c1c[nH]c(-c2cccc(Cl)c2)n1 | 1.66 °C | 89 |
| Cc1ccc(-c2nc(/C=[N+](\[O-])C(C)(C)C)c[nH]2)cc1 | 1.24 °C | 66 |
| CC(C)(C)/[N+]([O-])=C/c1c[nH]c(-c2ccc(Cl)cc2)n1 | 1.32 °C | 89 |
| CC(C)(C)/[N+]([O-])=C/c1c[nH]c(-c2ccc([N+](=O)[O-])cc2)n1 | 1.89 °C | 93 |
| CC(C)(C)/[N+]([O-])=C/c1c[nH]c(-c2cccnc2)n1 | 0.75 °C | 0 |
| CC(C)(C)/[N+]([O-])=C/c1c[nH]c(-c2nccs2)n1 | 0.38 °C | 0 |
| CC(C)(C)/[N+]([O-])=C/c1c[nH]c(-c2ccccn2)n1 | 0.36 °C | 0 |
| CC(C)(C)/[N+]([O-])=C/c1c[nH]c(-c2ccccc2Cl)n1 | 1.91 °C | 71 |
| COc1ccc(-c2nc(/C=[N+](\[O-])C(C)(C)C)c[nH]2)cc1 | 0.53 degrees C | 53 |
| CC(C)(C)/[N+]([O-])=C/c1c[nH]c(-c2ccncc2)n1 | 0.49 °C | 24 |
